Experimental findings from ChEMBL document CHEMBL3871266, “Synthesis and cytotoxic activity of novel A-ring cleaved ursolic acid derivatives in human non-small cell lung cancer cells” (Eur J Med Chem, 2016) are described below.

Test [1] concerns NCI-H460. In words: Induction of autophagy in human NCI-H460 cells expressing CTR5 gene assessed as acidic vesicular organelle formation at 3 uM measured after 72 hrs by acridine orange dye based flow cytometry (reference value: 91.2%). It is filed as functional.
For test [2], the system named is NCI-H460. In words: Induction of apoptosis in human NCI-H460 cells expressing CTR5 gene assessed as early apoptotic cells at 4 uM measured after 72 hrs in presence of autophagy inhibitor chloroquine by Annexin V-Cy5/propidium iodide staining-based flow cytometry (reference value: 1.8%). It is filed as functional.
Test [3] is described as follows: Upregulation of Beclin1 level in human NCI-H460 cells expressing CTR5 gene at 3.5 uM measured after 24 hrs by reverse-phase protein array method relative to control. It is filed as functional, cell-based.
In test [4] the target is Serine/threonine-protein kinase mTOR (Homo sapiens) (UniProt P42345). In words: Inhibition of mTOR in human NCI-H460 cells expressing CTR5 gene assessed as decrease in S6 phosphorylation at S240/44 site by reverse-phase protein array method relative to control. It is filed as cell-based.
Test [5] in a line: Upregulation of Atg7 level in human NCI-H460 cells expressing CTR5 gene at 3.5 uM measured after 24 hrs by reverse-phase protein array method relative to control. It is filed as functional, cell-based.
The next test has as its system NCI-H322. In words: Increase in lipidation of LC3A/B1 to LC3A/B2 in human NCI-H322 cells measured after 24 hrs by Western blot analysis. It is filed as functional, cell-based. A digest of the protocol: (§1)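 Cells were seeded at 3×10^5 (H460) or 4.2×10^5 (H322) per dish and treated 24h later with DMSO or a concentration series for 24h. Lysed in cold RIPA with phosphatase and protease inhibitors, then sonicated. 30 μg protein run on Bis-Tris gels and transferred to nitrocellulose or PVDF. Detection used infrared secondary antibodies on an Odyssey imager. Signal normalized to β-actin or GAPDH and to DMSO control; three independent experiments.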
For orientation: In western blotting, separated proteins are transferred to a membrane and probed.

Test [6] relates to NCI-H460. In words: Induction of apoptosis in human NCI-H460 cells expressing CTR5 gene assessed as viable cells at 20 uM measured after 72 hrs by Annexin V-Cy5/propidium iodide staining-based flow cytometry (reference value: 94.6%). It is filed as functional. To be noted: NCI-H460, 72 h, read-out: Activity. (In general: A flow cytometer gives signals particle by particle.)
In test [7] the test system is NCI-H460. In words: Induction of autophagy in human NCI-H460 cells expressing CTR5 gene measured after 24 hrs by reverse-phase protein array method. It is filed as functional, cell-based.
For test [8], the system named is NCI-H460. In words: Induction of apoptosis in human NCI-H460 cells expressing CTR5 gene assessed as downregulation of Mcl1 short isoform expression at 3 to 4.5 uM measured after 24 hrs by Western blot analysis. It is filed as functional, cell-based. The gist of the method:
as §1

Test [9] is described as follows: Cytotoxicity against human NCI-H460 spheroids expressing CTR5 gene assessed as reduction in cell viability measured after 96 hrs by CellTiter-Glo luminescence viability assay. It is filed as functional, cell-based. Conditions: NCI-H460, 96 h. The gist of the method: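 Spheroids grown in round-bottom ultralow-attachment wells, 495 (H460 CTR5) or 650 (H322) cells/well. Drug exposure 96h with DMSO vehicle. CellTiter-Glo added, shaken 20 min, left 10 min, then luminescence read. IC50 by nonlinear regression; three independent experiments.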

The subject of test [10] is NCI-H460. In words: Induction of apoptosis in human NCI-H460 cells expressing CTR5 gene assessed as cleaved PARP level at 3 to 5.5 uM measured after 24 hrs by Western blot analysis. It is filed as functional, cell-based. The gist of the method: as §1
The nature of test [11]: Upregulation of LC3-2 level in human NCI-H460 cells expressing CTR5 gene at 3.5 uM measured after 24 hrs by reverse-phase protein array method relative to control. It is filed as functional, cell-based.
Test [12] relates to NCI-H460. In words: Induction of apoptosis in human NCI-H460 cells expressing CTR5 gene assessed as late apoptotic cells at 20 uM measured after 72 hrs by Annexin V-Cy5/propidium iodide staining-based flow cytometry (reference value: 2.7%). It is filed as functional.
Test [13] relates to NCI-H460. In words: Increase in lipidation of LC3A/B1 to LC3A/B2 in human NCI-H460 cells expressing CTR5 gene measured after 24 hrs by Western blot analysis. It is filed as functional, cell-based. A digest of the protocol:
as §1

For test [14], the system named is NCI-H460. In words: Increase in Beclin1 level in human NCI-H460 cells expressing CTR5 gene at 3 to 5.5 uM measured after 24 hrs by Western blot analysis. It is filed as functional, cell-based. The gist of the method:
as §1

The test system of test [15] is NCI-H460. In words: Induction of apoptosis in human NCI-H460 cells expressing CTR5 gene assessed as increase in cleavage of procaspase7 at 3 to 5.5 uM measured after 24 hrs by Western blot analysis. It is filed as functional, cell-based. The gist of the method: as §1
Test [16] addresses Serine/threonine-protein kinase mTOR (Homo sapiens) (UniProt P42345). In words: Inhibition of mTOR in human NCI-H460 cells expressing CTR5 gene assessed as upregulation of EIF4E pS09 level. It is filed as cell-based.
A short description of test [17]: Downregulation of p62 level in human NCI-H460 cells expressing CTR5 gene at 3 to 5.5 uM measured after 24 hrs by Western blot analysis. It is filed as functional, cell-based. A digest of the protocol:
as §1

Test [18] in a line: Upregulation of Atg3 level in human NCI-H460 cells expressing CTR5 gene at 3.5 uM measured after 24 hrs by reverse-phase protein array method relative to control. It is filed as functional, cell-based.
Test [19] can be described thus: Downregulation of Mcl1 long isoform protein expression in human NCI-H460 cells expressing CTR5 gene at 3 to 4.5 uM measured after 24 hrs by Western blot analysis. It is filed as functional, cell-based. A digest of the protocol: as §1
Test [20] relates to NCI-H460. In words: Induction of autophagy in human NCI-H460 cells expressing CTR5 gene measured after 24 hrs by microarray method. It is filed as functional, cell-based.

Active and inactive are the calls of the source. The rule behind the calls is not given here.

One may read the inhibition as how much of the control response was suppressed. As a reminder, the IC50 is the concentration that inhibits the measured activity by half. With `C=C(C)[C@@H]1CC[C@]2(C)[C@H](C[C@@H](F)C34OC(=O)[C@@]5(CC[C@@H](C)[C@H](C)[C@@H]35)CC[C@]42C)[C@@]1(C)CCC(=O)NCCC`, the Activity in the test with NCI-H460 [1] was 88.6%; with NCI-H460 [2], 7.6%; in test [3] it was 5.6%; in [5], 4.5%; in the test with NCI-H322, “Dose-dependent effect”; with NCI-H460 [8] it was “Dose-dependent effect”. For the same molecule, the Activity was 10.7% in test [11]; 2% with NCI-H460 [12]; “Dose-dependent effect” in the test with NCI-H460 [13]; 5.1% in test [18]; “Dose-dependent effect” in test [19]. For the same molecule, the inhibition in [4] is 8.4%. Further, in the test with NCI-H460 [6], the viability at 20 µM turned out to be 94.3%. In addition, the result (with NCI-H460 [7]; in the test on NCI-H460 [10]; in the test with NCI-H460 [14]; with NCI-H460 [15]; in test [17]; in the test with NCI-H460 [20]) was Active. Moreover, the IC50 in [9] is 5.5 µM. Moreover, the inhibition entry in test [16] is “Active”.
